Experimental data taken from ChEMBL document CHEMBL1158535, “Thiazole, oxadiazole, and carboxamide derivatives of artemisinin are highly selective and potent inhibitors of Toxoplasma gondii” (J Med Chem, 2010).
Activity calls are given as the source filed them. The rule behind the calls is not given here.

Tested on: Toxoplasma gondii
Experiment: Antiparasitic activity against Toxoplasma gondii 2F infected in HFF cells assessed as inhibition of parasite replication at 1 uM
Format: functional, organism-based
Conditions: not given
Outline: (§1)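 HFF monolayers inoculated with tachyzoites, 2 h at 37°C/5% CO2, then compound (1, 5 or 10 μM) or DMSO added. Replication 24-26 h, then fixed, permeabilized, immunolabeled anti-p30 with DAPI. Parasites per vacuole (1, 2, 4, 8+) counted by eye in 10 random fields; reported as modal number/doublings.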
In the case of `CC1=C(c2nc(C)cs2)O[C@@H]2O[C@@]3(C)CC[C@H]4[C@H](C)CC[C@@H]1[C@@]24OO3`, the Activity is reported as “Active”. In the case of `CC1=C(c2nc(-c3ccccc3)cs2)O[C@@H]2O[C@@]3(C)CC[C@H]4[C@H](C)CC[C@@H]1[C@@]24OO3`, the Activity is reported as “Active”. For `CC1=C(c2nc(C(C)(C)C)cs2)O[C@@H]2O[C@@]3(C)CC[C@H]4[C@H](C)CC[C@@H]1[C@@]24OO3`, the Activity was “Active”. In the case of `CC1=C(c2nc(-c3ccccc3)no2)O[C@@H]2O[C@@]3(C)CC[C@H]4[C@H](C)CC[C@@H]1[C@@]24OO3`, the Activity is reported as “Active”. For `CC1=C(c2nc(C)c(C)s2)O[C@@H]2O[C@@]3(C)CC[C@H]4[C@H](C)CC[C@@H]1[C@@]24OO3`, the Activity was “Active”. For `CC1=C(c2ncc(C)s2)O[C@@H]2O[C@@]3(C)CC[C@H]4[C@H](C)CC[C@@H]1[C@@]24OO3`, the Activity was “Active”.

Tested on: Toxoplasma gondii
Experiment: Antiparasitic activity against Toxoplasma gondii 2F infected in HFF cells assessed as inhibition of parasite replication at 10 uM
Format: functional, organism-based
Conditions: not given
Outline: as §1
With `CC1=C(c2nc(C)cs2)O[C@@H]2O[C@@]3(C)CC[C@H]4[C@H](C)CC[C@@H]1[C@@]24OO3` the Activity was “Active”. With `CC1=C(c2nc(-c3ccccc3)cs2)O[C@@H]2O[C@@]3(C)CC[C@H]4[C@H](C)CC[C@@H]1[C@@]24OO3` the Activity was “Active”. For `CC1=C(c2nc(C(C)(C)C)cs2)O[C@@H]2O[C@@]3(C)CC[C@H]4[C@H](C)CC[C@@H]1[C@@]24OO3`, the Activity was “Active”. With `CC1=C(c2nc(-c3ccccc3)no2)O[C@@H]2O[C@@]3(C)CC[C@H]4[C@H](C)CC[C@@H]1[C@@]24OO3` the Activity was “Active”. For `CC1=C(c2nc(C)c(C)s2)O[C@@H]2O[C@@]3(C)CC[C@H]4[C@H](C)CC[C@@H]1[C@@]24OO3`, the Activity was “Active”. For `CC1=C(c2ncc(C)s2)O[C@@H]2O[C@@]3(C)CC[C@H]4[C@H](C)CC[C@@H]1[C@@]24OO3`, the Activity was “Active”.

Tested on: Toxoplasma gondii
Experiment: Antiparasitic activity against Toxoplasma gondii 2F infected in HFF cells assessed as beta galactosidase activity after 5 days
Format: functional, organism-based
Conditions: 120 h
Outline: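 HFF monolayers infected with β-galactosidase-expressing T. gondii 2F tachyzoites; compounds from final 320 μM serially diluted 0.5 log10, drug-free parasite control. After 4 days at 37°C/5% CO2, CPRG substrate added and incubated 1 more day. Absorbance 570-650 nm relative to parasite control. IC50 calculated; at least three independent experiments.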
Compound `CC1=C(c2nccs2)O[C@@H]2O[C@@]3(C)CC[C@H]4[C@H](C)CC[C@@H]1[C@@]24OO3` has an IC50 of 1.1 µM. Compound `CC1=C(c2nc(C)cs2)O[C@@H]2O[C@@]3(C)CC[C@H]4[C@H](C)CC[C@@H]1[C@@]24OO3` has an IC50 of 0.4 µM. `CC1=C(c2nc(-c3ccccc3)cs2)O[C@@H]2O[C@@]3(C)CC[C@H]4[C@H](C)CC[C@@H]1[C@@]24OO3` showed an IC50 of 0.34 µM. `CCN(CC)C(=O)C1=C(C)[C@@H]2CC[C@@H](C)[C@@H]3CC[C@@]4(C)OO[C@@]23[C@H](O1)O4` gave an IC50 of 11 µM. Work on `CC1=C(c2nc(C3CCCCC3)cs2)O[C@@H]2O[C@@]3(C)CC[C@H]4[C@H](C)CC[C@@H]1[C@@]24OO3` yielded an IC50 of 0.59 µM. Compound `CC1=C(C(=O)NCc2cc(Br)cc(Br)c2)O[C@@H]2O[C@@]3(C)CC[C@H]4[C@H](C)CC[C@@H]1[C@@]24OO3` has an IC50 of 0.81 µM. In the case of `C[C@@H]1CC[C@H]2[C@@H](C)C(=O)O[C@@H]3O[C@@]4(C)CC[C@@H]1[C@]32OO4` [ARTEMISININ], the IC50 is reported as 0.64 µM. `CC1=C(C(=O)NCc2ccc(F)cc2)O[C@@H]2O[C@@]3(C)CC[C@H]4[C@H](C)CC[C@@H]1[C@@]24OO3` showed an IC50 of 0.47 µM. Work on `CCNC(=O)C1=C(C)[C@@H]2CC[C@@H](C)[C@@H]3CC[C@@]4(C)OO[C@@]23[C@H](O1)O4` yielded an IC50 of 6.8 µM. With `CC1=C(c2nc(C(C)(C)C)cs2)O[C@@H]2O[C@@]3(C)CC[C@H]4[C@H](C)CC[C@@H]1[C@@]24OO3` the IC50 was 0.25 µM. Work on `CC1=C(c2nc(-c3ccccc3)no2)O[C@@H]2O[C@@]3(C)CC[C@H]4[C@H](C)CC[C@@H]1[C@@]24OO3` yielded an IC50 of 0.44 µM. For `CC1=C(c2nc(C)c(C)s2)O[C@@H]2O[C@@]3(C)CC[C@H]4[C@H](C)CC[C@@H]1[C@@]24OO3`, the IC50 was 0.16 µM. Compound `CC1=C(c2ncc(C)s2)O[C@@H]2O[C@@]3(C)CC[C@H]4[C@H](C)CC[C@@H]1[C@@]24OO3` has an IC50 of 0.37 µM.

Tested on: not listed separately
Experiment: Cytotoxicity against HFF after 5 days by CellTiter 96 Aqueous One Solution assay
Conditions: human, HFF cells; read-out: TD50
For `CC1=C(c2nccs2)O[C@@H]2O[C@@]3(C)CC[C@H]4[C@H](C)CC[C@@H]1[C@@]24OO3`, the CC50 at 120 h was ≥ 320 µM. For `CC1=C(c2nc(C)cs2)O[C@@H]2O[C@@]3(C)CC[C@H]4[C@H](C)CC[C@@H]1[C@@]24OO3`, the CC50 at 120 h was ≥ 320 µM. In the case of `CC1=C(c2nc(-c3ccccc3)cs2)O[C@@H]2O[C@@]3(C)CC[C@H]4[C@H](C)CC[C@@H]1[C@@]24OO3`, the CC50 at 120 h is reported as ≥ 320 µM. Compound `CCN(CC)C(=O)C1=C(C)[C@@H]2CC[C@@H](C)[C@@H]3CC[C@@]4(C)OO[C@@]23[C@H](O1)O4` has a CC50 at 120 h of 23 µM. Compound `CC1=C(c2nc(C3CCCCC3)cs2)O[C@@H]2O[C@@]3(C)CC[C@H]4[C@H](C)CC[C@@H]1[C@@]24OO3` has a CC50 at 120 h of 1.8 µM. For `CC1=C(C(=O)NCc2cc(Br)cc(Br)c2)O[C@@H]2O[C@@]3(C)CC[C@H]4[C@H](C)CC[C@@H]1[C@@]24OO3`, the CC50 at 120 h was ≥ 320 µM. For `C[C@@H]1CC[C@H]2[C@@H](C)C(=O)O[C@@H]3O[C@@]4(C)CC[C@@H]1[C@]32OO4` [ARTEMISININ], the CC50 at 120 h was ≥ 320 µM. `CC1=C(C(=O)NCc2ccc(F)cc2)O[C@@H]2O[C@@]3(C)CC[C@H]4[C@H](C)CC[C@@H]1[C@@]24OO3` showed a CC50 at 120 h of 72 µM. `CCNC(=O)C1=C(C)[C@@H]2CC[C@@H](C)[C@@H]3CC[C@@]4(C)OO[C@@]23[C@H](O1)O4` gave a CC50 at 120 h of 259 µM. With `CC1=C(c2nc(C(C)(C)C)cs2)O[C@@H]2O[C@@]3(C)CC[C@H]4[C@H](C)CC[C@@H]1[C@@]24OO3` the CC50 at 120 h was ≥ 320 µM. Compound `CC1=C(c2nc(-c3ccccc3)no2)O[C@@H]2O[C@@]3(C)CC[C@H]4[C@H](C)CC[C@@H]1[C@@]24OO3` has a CC50 at 120 h of 141 µM. For `CC1=C(c2nc(C)c(C)s2)O[C@@H]2O[C@@]3(C)CC[C@H]4[C@H](C)CC[C@@H]1[C@@]24OO3`, the CC50 at 120 h was 38 µM. With `CC1=C(c2ncc(C)s2)O[C@@H]2O[C@@]3(C)CC[C@H]4[C@H](C)CC[C@@H]1[C@@]24OO3` the CC50 at 120 h was ≥ 320 µM.

Tested on: not listed separately
Experiment: Therapeutic index, ratio of TD50 for HFF cells to IC50 for Toxoplasma gondii F2
Format: cell-based
Conditions: human, read-out: TI
Compound `CC1=C(c2nccs2)O[C@@H]2O[C@@]3(C)CC[C@H]4[C@H](C)CC[C@@H]1[C@@]24OO3` has a selectivity ratio of 511. Work on `CC1=C(c2nc(C)cs2)O[C@@H]2O[C@@]3(C)CC[C@H]4[C@H](C)CC[C@@H]1[C@@]24OO3` yielded a selectivity ratio of 1410. For `CC1=C(c2nc(-c3ccccc3)cs2)O[C@@H]2O[C@@]3(C)CC[C@H]4[C@H](C)CC[C@@H]1[C@@]24OO3`, the selectivity ratio was 1650. Compound `CCN(CC)C(=O)C1=C(C)[C@@H]2CC[C@@H](C)[C@@H]3CC[C@@]4(C)OO[C@@]23[C@H](O1)O4` has a selectivity ratio of 2.1. For `CC1=C(c2nc(C3CCCCC3)cs2)O[C@@H]2O[C@@]3(C)CC[C@H]4[C@H](C)CC[C@@H]1[C@@]24OO3`, the selectivity ratio was 3. Compound `CC1=C(C(=O)NCc2cc(Br)cc(Br)c2)O[C@@H]2O[C@@]3(C)CC[C@H]4[C@H](C)CC[C@@H]1[C@@]24OO3` has a selectivity ratio of 694. For `C[C@@H]1CC[C@H]2[C@@H](C)C(=O)O[C@@H]3O[C@@]4(C)CC[C@@H]1[C@]32OO4` [ARTEMISININ], the selectivity ratio was 879. In the case of `CC1=C(C(=O)NCc2ccc(F)cc2)O[C@@H]2O[C@@]3(C)CC[C@H]4[C@H](C)CC[C@@H]1[C@@]24OO3`, the selectivity ratio is reported as 153. For `CCNC(=O)C1=C(C)[C@@H]2CC[C@@H](C)[C@@H]3CC[C@@]4(C)OO[C@@]23[C@H](O1)O4`, the selectivity ratio was 38. Compound `CC1=C(c2nc(C(C)(C)C)cs2)O[C@@H]2O[C@@]3(C)CC[C@H]4[C@H](C)CC[C@@H]1[C@@]24OO3` has a selectivity ratio of 2250. `CC1=C(c2nc(-c3ccccc3)no2)O[C@@H]2O[C@@]3(C)CC[C@H]4[C@H](C)CC[C@@H]1[C@@]24OO3` showed a selectivity ratio of 320. `CC1=C(c2nc(C)c(C)s2)O[C@@H]2O[C@@]3(C)CC[C@H]4[C@H](C)CC[C@@H]1[C@@]24OO3` gave a selectivity ratio of 240. Compound `CC1=C(c2ncc(C)s2)O[C@@H]2O[C@@]3(C)CC[C@H]4[C@H](C)CC[C@@H]1[C@@]24OO3` has a selectivity ratio of 1520.

Tested on: Toxoplasma gondii
Experiment: Antiparasitic activity against Toxoplasma gondii 2F infected in HFF cells assessed as inhibition of parasite replication at 5 uM
Format: functional, organism-based
Conditions: not given
Outline: as §1
With `CC1=C(c2nc(C)cs2)O[C@@H]2O[C@@]3(C)CC[C@H]4[C@H](C)CC[C@@H]1[C@@]24OO3` the Activity was “Active”. For `CC1=C(c2nc(-c3ccccc3)cs2)O[C@@H]2O[C@@]3(C)CC[C@H]4[C@H](C)CC[C@@H]1[C@@]24OO3`, the Activity was “Active”. In the case of `CC1=C(c2nc(C(C)(C)C)cs2)O[C@@H]2O[C@@]3(C)CC[C@H]4[C@H](C)CC[C@@H]1[C@@]24OO3`, the Activity is reported as “Active”. In the case of `CC1=C(c2nc(-c3ccccc3)no2)O[C@@H]2O[C@@]3(C)CC[C@H]4[C@H](C)CC[C@@H]1[C@@]24OO3`, the Activity is reported as “Active”. With `CC1=C(c2nc(C)c(C)s2)O[C@@H]2O[C@@]3(C)CC[C@H]4[C@H](C)CC[C@@H]1[C@@]24OO3` the Activity was “Active”. In the case of `CC1=C(c2ncc(C)s2)O[C@@H]2O[C@@]3(C)CC[C@H]4[C@H](C)CC[C@@H]1[C@@]24OO3`, the Activity is reported as “Active”.
